Tests used:
Assay type in all cases: functional
HCT-116 [1] = test: Growth inhibition of human HCT116 cells
KM12 = test: Growth inhibition of human KM12 cells
SF-295 = test: Growth inhibition of human SF295 cells
SNB-75 = test: Growth inhibition of human SNB75 cells
U-251 = test: Growth inhibition of human U251 cells
LOX IMVI = test: Growth inhibition of human LOXIMVI cells
M14 [2] = test: Growth inhibition of human M14 cells
SK-MEL-2 [3] = test: Growth inhibition of human SK-MEL-2 cells
SK-MEL-5 [4] = test: Growth inhibition of human SK-MEL-5 cells
OVCAR-4 [5] = test: Growth inhibition of human OVCAR4 cells
OVCAR-5 = test: Growth inhibition of human OVCAR5 cells
OVCAR-8 [6] = test: Growth inhibition of human OVCAR8 cells
NCI/ADR-RES [7] = test: Growth inhibition of human NCI/ADR-RES cells
SK-OV-3 = test: Growth inhibition of human SKOV3 cells
ACHN [8] = test: Growth inhibition of human ACHN cells
SN12C [9] = test: Growth inhibition of human SN12C cells
TK-10 = test: Growth inhibition of human TK10 cells
PC-3 = test: Growth inhibition of human PC3 cells
BT-549 = test: Growth inhibition of human BT549 cells
MDA-MB-468 = test: Growth inhibition of human MDA-MB-468 cells
K562 = test: Growth inhibition of human K562 cells assessed tumor cell growth at 10^-5 M; design: scale not given: the % may be the effect or the level left
Procedure, shortened: (§1)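 NCI 60-human-tumor-cell-line panel screen. Each compound was tested at a single concentration of 10^-5 M, and percent growth of tumor cells was recorded for each cell line. Growth inhibition was expressed from these percent-growth values.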

A549 = test: Growth inhibition of human A549 cells assessed tumor cell growth at 10^-5 M; design: scale not given: the % may be the effect or the level left; procedure, shortened: as §1
EKVX [10] = test: Growth inhibition of human EKVX cells assessed tumor cell growth at 10^-5 M; design: scale not given: the % may be the effect or the level left; procedure, shortened: as §1
HOP-92 = test: Growth inhibition of human HOP92 cells assessed tumor cell growth at 10^-5 M; design: scale not given: the % may be the effect or the level left; procedure, shortened: as §1
NCI-H226 = test: Growth inhibition of human NCI-H226 cells assessed tumor cell growth at 10^-5 M; design: scale not given: the % may be the effect or the level left; procedure, shortened: as §1
NCI-H23 = test: Growth inhibition of human NCI-H23 cells assessed tumor cell growth at 10^-5 M; design: scale not given: the % may be the effect or the level left; procedure, shortened: as §1
NCI-H322M [11] = test: Growth inhibition of human NCI-H322M cells assessed tumor cell growth at 10^-5 M; design: scale not given: the % may be the effect or the level left; procedure, shortened: as §1
NCI-H460 = test: Growth inhibition of human NCI-H460 cells assessed tumor cell growth at 10^-5 M; design: scale not given: the % may be the effect or the level left; procedure, shortened: as §1
NCI-H522 = test: Growth inhibition of human NCI-H522 cells assessed tumor cell growth at 10^-5 M; design: scale not given: the % may be the effect or the level left; procedure, shortened: as §1
COLO 205 = test: Growth inhibition of human COLO205 cells assessed tumor cell growth at 10^-5 M; design: scale not given: the % may be the effect or the level left; procedure, shortened: as §1
HCT-116 [12] = test: Growth inhibition of human HCT116 cells assessed tumor cell growth at 10^-5 M; design: scale not given: the % may be the effect or the level left; procedure, shortened: as §1
HCT-15 = test: Growth inhibition of human HCT15 cells assessed tumor cell growth at 10^-5 M; design: scale not given: the % may be the effect or the level left; procedure, shortened: as §1
SW-620 = test: Growth inhibition of human SW620 cells assessed tumor cell growth at 10^-5 M; design: scale not given: the % may be the effect or the level left
Procedure, shortened: (§2)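 Single-dose screen at 10^-5 M across the 60 human tumor cell line panel, run to NCI standards. The value is the percent growth of each cell line in the presence of compound. Compounds active at this dose moved on to five-concentration testing (10^-4 to 10^-8 M).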

M14 [13] = test: Growth inhibition of human M14 cells assessed tumor cell growth at 10^-5 M; design: scale not given: the % may be the effect or the level left; procedure, shortened: as §1
SK-MEL-2 [14] = test: Growth inhibition of human SK-MEL-2 cells assessed tumor cell growth at 10^-5 M; design: scale not given: the % may be the effect or the level left; procedure, shortened: as §1
SK-MEL-5 [15] = test: Growth inhibition of human SK-MEL-5 cells assessed tumor cell growth at 10^-5 M; design: scale not given: the % may be the effect or the level left; procedure, shortened: as §1
UACC-62 = test: Growth inhibition of human UACC62 cells assessed tumor cell growth at 10^-5 M; design: scale not given: the % may be the effect or the level left; procedure, shortened: as §2
OVCAR-3 = test: Growth inhibition of human OVCAR3 cells assessed tumor cell growth at 10^-5 M; design: scale not given: the % may be the effect or the level left; procedure, shortened: as §1
OVCAR-4 [16] = test: Growth inhibition of human OVCAR4 cells assessed tumor cell growth at 10^-5 M; design: scale not given: the % may be the effect or the level left; procedure, shortened: as §1
OVCAR-8 [17] = test: Growth inhibition of human OVCAR8 cells assessed tumor cell growth at 10^-5 M; design: scale not given: the % may be the effect or the level left; procedure, shortened: as §1
NCI/ADR-RES [18] = test: Growth inhibition of human NCI/ADR-RES cells assessed tumor cell growth at 10^-5 M; design: scale not given: the % may be the effect or the level left; procedure, shortened: as §1
786-0 = test: Growth inhibition of human 786-0 cells assessed tumor cell growth at 10^-5 M; design: scale not given: the % may be the effect or the level left; procedure, shortened: as §1
A498 = test: Growth inhibition of human A498 cells assessed tumor cell growth at 10^-5 M; design: scale not given: the % may be the effect or the level left; procedure, shortened: as §1
ACHN [19] = test: Growth inhibition of human ACHN cells assessed tumor cell growth at 10^-5 M; design: scale not given: the % may be the effect or the level left; procedure, shortened: as §1
SN12C [20] = test: Growth inhibition of human SN12C cells assessed tumor cell growth at 10^-5 M; design: scale not given: the % may be the effect or the level left; procedure, shortened: as §1
UO-31 = test: Growth inhibition of human UO31 cells assessed tumor cell growth at 10^-5 M; design: scale not given: the % may be the effect or the level left; procedure, shortened: as §2
MDA-MB-231 = test: Growth inhibition of human MDA-MB-231 cells assessed tumor cell growth at 10^-5 M; design: scale not given: the % may be the effect or the level left; procedure, shortened: as §1
[21] = Growth inhibition of human Hs 578T cells assessed tumor cell growth at 10^-5 M; design: scale not given: the % may be the effect or the level left; procedure, shortened: as §1
T47D = test: Growth inhibition of human T47D cells assessed tumor cell growth at 10^-5 M; design: scale not given: the % may be the effect or the level left; procedure, shortened: as §2
CCRF-CEM = test: Growth inhibition of human CCRF-CEM cells
EKVX [22] = test: Growth inhibition of human EKVX cells
HOP-62 = test: Growth inhibition of human HOP62 cells
NCI-H322M [23] = test: Growth inhibition of human NCI-H322M cells
[24] = read-out: LC50 (the source's name)

## CC1=NN(c2cccc(Cl)c2)C(=O)/C1=C\c1c(O)ccc2ccccc12
HCT-116 [1]
  GI50: > 100 µM
HCT-116 [1]; [24]
  CC50: > 100 µM
KM12
  GI50: > 100 µM
KM12; [24]
  CC50: > 100 µM
SF-295
  GI50: 22.9 µM
SF-295; [24]
  CC50: > 100 µM
SNB-75
  GI50: 0.9 µM
SNB-75; [24]
  CC50: > 100 µM
U-251
  GI50: 40.7 µM
U-251; [24]
  CC50: > 100 µM
LOX IMVI
  GI50: > 100 µM
LOX IMVI; [24]
  CC50: > 100 µM
M14 [2]
  GI50: > 100 µM
M14 [2]; [24]
  CC50: > 100 µM
SK-MEL-2 [3]
  GI50: 21.8 µM
SK-MEL-2 [3]; [24]
  CC50: > 100 µM
SK-MEL-5 [4]
  GI50: > 100 µM
SK-MEL-5 [4]; [24]
  CC50: > 100 µM
OVCAR-4 [5]
  GI50: > 100 µM
OVCAR-4 [5]; [24]
  CC50: > 100 µM
OVCAR-5
  GI50: > 100 µM
OVCAR-5; [24]
  CC50: > 100 µM
OVCAR-8 [6]
  GI50: > 100 µM
OVCAR-8 [6]; [24]
  CC50: > 100 µM
NCI/ADR-RES [7]
  GI50: > 100 µM
NCI/ADR-RES [7]; [24]
  CC50: > 100 µM
SK-OV-3
  GI50: 26.3 µM
SK-OV-3; [24]
  CC50: > 100 µM
ACHN [8]
  GI50: 16.9 µM
ACHN [8]; [24]
  CC50: > 100 µM
SN12C [9]
  GI50: > 100 µM
SN12C [9]; [24]
  CC50: > 100 µM
TK-10
  GI50: 34.6 µM
TK-10; [24]
  CC50: > 100 µM
PC-3
  GI50: > 100 µM
PC-3; [24]
  CC50: > 100 µM
BT-549
  GI50: 27.5 µM
BT-549; [24]
  CC50: > 100 µM
MDA-MB-468
  GI50: 17.7 µM
MDA-MB-468; [24]
  CC50: > 100 µM
K562
  Activity: 99.09%
A549
  Activity: 60.45%
EKVX [10]
  Activity: 51.27%
HOP-92
  Activity: -2.07%
NCI-H226
  Activity: 1.04%
NCI-H23
  Activity: -1.95%
NCI-H322M [11]
  Activity: 84.08%
NCI-H460
  Activity: 79.03%
NCI-H522
  Activity: -11.28%
COLO 205
  Activity: -80.64%
HCT-116 [12]
  Activity: 8.69%
HCT-15
  Activity: 49.94%
SW-620
  Activity: 30.97%
M14 [13]
  Activity: 18.24%
SK-MEL-2 [14]
  Activity: 38.07%
SK-MEL-5 [15]
  Activity: -82.5%
UACC-62
  Activity: 82.71%
OVCAR-3
  Activity: 63.18%
OVCAR-4 [16]
  Activity: -66.84%
OVCAR-8 [17]
  Activity: 22.34%
NCI/ADR-RES [18]
  Activity: 75.31%
786-0
  Activity: -46.85%
A498
  Activity: 107.38%
ACHN [19]
  Activity: -36.07%
SN12C [20]
  Activity: 23.59%
UO-31
  Activity: 66.56%
MDA-MB-231
  Activity: 4.08%
[21]
  Activity: 82.15%
T47D
  Activity: 2.21%
CCRF-CEM
  GI50: 97.7 µM
CCRF-CEM; [24]
  CC50: > 100 µM
EKVX [22]
  GI50: > 100 µM
EKVX [22]; [24]
  CC50: > 100 µM
HOP-62
  GI50: 31.6 µM
HOP-62; [24]
  CC50: > 100 µM
NCI-H322M [23]
  GI50: > 100 µM
NCI-H322M [23]; [24]
  CC50: > 100 µM

— ChEMBL document CHEMBL1811814, “Synthesis and evaluation of indole, pyrazole, chromone and pyrimidine based conjugates for tumor growth inhibitory activities--development of highly efficacious cytotoxic agents” (Eur J Med Chem, 2010)
